Laboratory results published in ChEMBL document CHEMBL1148485, “Synthesis and biological evaluation of new selective cytotoxic cyclolignans derived from podophyllotoxin” (J Med Chem, 2004).

Tests used:
HeLa [1] = assay: Effect on cell cycle evaluated as proportion of cells in G0/G1 phase of the cell cycle at 10E-6 M for 24 hr in HeLa cells; assay type: functional, Homo sapiens
In short: (§1)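 HeLa cells were grown in DMEM with 10% heat-inactivated FCS and 2 mM L-glutamine at 37 °C in 5% CO2. They were exposed to 10^-6 to 10^-8 M for 24, 48 or 72 h. Then (3-5)×10^5 cells were fixed overnight in 70% ethanol at 4 °C, PBS-washed, and given 1 mg/mL RNase A plus 20 µg/mL propidium iodide for 1 h at room temperature. DNA content was read by flow cytometry. Sub-G1 (hypodiploid) % counted as apoptotic. Untreated controls were run in parallel. Representative of three independent experiments.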

HeLa [2] = assay: Effect on cell cycle evaluated as proportion of cells in G0/G1 phase of the cell cycle at 10E-6 M for 48 hr in HeLa cells; assay type: functional, Homo sapiens; in short: as §1
HeLa [3] = assay: Effect on cell cycle evaluated as proportion of cells in G0/G1 phase of the cell cycle at 10E-6 M for 72 hr in HeLa cells; assay type: functional, Homo sapiens; in short: as §1
HeLa [4] = assay: Effect on cell cycle evaluated as proportion of cells in G0/G1 phase of the cell cycle at 10E-7 M for 24 hr in HeLa cells; assay type: functional, Homo sapiens; in short: as §1
HeLa [5] = assay: Effect on cell cycle evaluated as proportion of cells in G0/G1 phase of the cell cycle at 10E-7 M for 48 hr in HeLa cells; assay type: functional, Homo sapiens; in short: as §1
HeLa [6] = assay: Effect on cell cycle evaluated as proportion of cells in G0/G1 phase of the cell cycle at 10E-7 M for 72 hr in HeLa cells; assay type: functional, Homo sapiens; in short: as §1
HeLa [7] = assay: Effect on cell cycle evaluated as proportion of cells in G0/G1 phase of the cell cycle at 10E-8 M for 24 hr in HeLa cells; assay type: functional, Homo sapiens; in short: as §1
HeLa [8] = assay: Effect on cell cycle evaluated as proportion of cells in G0/G1 phase of the cell cycle at 10E-8 M for 48 hr in HeLa cells; assay type: functional, Homo sapiens; in short: as §1
HeLa [9] = assay: Effect on cell cycle evaluated as proportion of cells in G0/G1 phase of the cell cycle at 10E-8 M for 72 hr in HeLa cells; assay type: functional, Homo sapiens; in short: as §1
HeLa [10] = assay: Effect on cell cycle evaluated as proportion of cells in G2/M phase of the cell cycle at 10E-6 M for 48 hr in HeLa cells; assay type: functional, Homo sapiens; in short: as §1
HeLa [11] = assay: Effect on cell cycle evaluated as proportion of cells in G2/M phase of the cell cycle at 10E-6 M for 72 hr in HeLa cells; assay type: functional, Homo sapiens; in short: as §1
HeLa [12] = assay: Effect on cell cycle evaluated as proportion of cells in S phase of the cell cycle at 10E-8 M for 24 hr in HeLa cells; assay type: functional, Homo sapiens; in short: as §1
HeLa [13] = assay: Effect on cell cycle evaluated as proportion of cells in S phase of the cell cycle at 10E-8 M for 48 hr in HeLa cells; assay type: functional, Homo sapiens; in short: as §1
HeLa [14] = assay: Effect on cell cycle evaluated as proportion of cells in S phase of the cell cycle at 10E-8 M for 72 hr in HeLa cells; assay type: functional, Homo sapiens; in short: as §1
HeLa [15] = assay: Effect on cell cycle evaluated as proportion of cells in S phase of the cell cycleG2/M at 10E-8 M for 72 hr in HeLa cells; assay type: functional, Homo sapiens; in short: as §1
HeLa [16] = assay: Effect on cell cycle evaluated as proportion of cells in sub-G1 (apoptic cells) phase of the cell cycle at 10E-6 M for 72 hr in HeLa cells; assay type: functional, Homo sapiens; in short: as §1
HeLa [17] = assay: Effect on cell cycle evaluated as proportion of cells in sub-G1 (apoptic cells) phase of the cell cycle at 10E-7 M for 72 hr in HeLa cells; assay type: functional, Homo sapiens; in short: as §1
HeLa [18] = assay: Effect on cell cycle evaluated as proportion of cells in sub-G1 phase (apoptic cells )of the cell cycle at 10E-8 M for 24 hr in HeLa cells; assay type: functional, Homo sapiens; in short: as §1
HeLa [19] = assay: Effect on cell cycle evaluated as proportion of cells in sub-G1 phase (apoptic cells) of the cell cycle at 10E-6 M for 24 hr in HeLa cells; assay type: functional, Homo sapiens; in short: as §1
HeLa [20] = assay: Effect on cell cycle evaluated as proportion of cells in sub-G1 phase (apoptic cells) of the cell cycle at 10E-7 M for 24 hr in HeLa cells; assay type: functional, Homo sapiens; in short: as §1
HeLa [21] = assay: Effect on cell cycle evaluated as proportion of cells in sub-G1 phase (apoptic cells)of the cell cycle at 10E-8 M for 48 hr in HeLa cells; assay type: functional, Homo sapiens; in short: as §1
HeLa [22] = assay: Effect on cell cycle evaluated as proportion of cells in sub-G1 phase of the cell cycle at 10E-7 M for 48 hr in HeLa cells; assay type: functional, Homo sapiens; in short: as §1
HT-29 = assay: In vitro cytotoxicity against HT-29 (human colon carcinoma) cell line.; assay type: functional, cell-based; details: Homo sapiens, HT-29
HeLa [23] = assay: Effect on cell cycle evaluated as proportion of cells in G2/M phase of the cell cycle at 10E-7 M for 72 hr in HeLa cells; assay type: functional, Homo sapiens; in short: as §1
HeLa [24] = assay: Effect on cell cycle evaluated as proportion of cells in G2/M phase of the cell cycle at 10E-8 M for 24 hr in HeLa cells; assay type: functional, Homo sapiens; in short: as §1
HeLa [25] = assay: Effect on cell cycle evaluated as proportion of cells in G2/M phase of the cell cycle at 10E-8 M for 48 hr in HeLa cells; assay type: functional, Homo sapiens; in short: as §1
HeLa [26] = assay: Effect on cell cycle evaluated as proportion of cells in S phase of the cell cycle at 10E-6 M for 24 hr in HeLa cells; assay type: functional, Homo sapiens; in short: as §1
HeLa [27] = assay: Effect on cell cycle evaluated as proportion of cells in S phase of the cell cycle at 10E-6 M for 48 hr in HeLa cells; assay type: functional, Homo sapiens; in short: as §1
HeLa [28] = assay: Effect on cell cycle evaluated as proportion of cells in S phase of the cell cycle at 10E-6 M for 72 hr in HeLa cells; assay type: functional, Homo sapiens; in short: as §1
HeLa [29] = assay: Effect on cell cycle evaluated as proportion of cells in S phase of the cell cycle at 10E-7 M for 24 hr in HeLa cells; assay type: functional, Homo sapiens; in short: as §1
HeLa [30] = assay: Effect on cell cycle evaluated as proportion of cells in S phase of the cell cycle at 10E-7 M for 48 hr in HeLa cells; assay type: functional, Homo sapiens; in short: as §1
HeLa [31] = assay: Effect on cell cycle evaluated as proportion of cells in S phase of the cell cycle at 10E-7 M for 72 hr in HeLa cells; assay type: functional, Homo sapiens; in short: as §1
HeLa [32] = assay: Effect on cell cycle evaluated as proportion of cells in G2/M phase of the cell cycle at 10E-7 M for 24 hr in HeLa cells; assay type: functional, Homo sapiens; in short: as §1
HeLa [33] = assay: Effect on cell cycle evaluated as proportion of cells in G2/M phase of the cell cycle at 10E-7 M for 48 hr in HeLa cells; assay type: functional, Homo sapiens; in short: as §1
HeLa [34] = assay: Effect on cell cycle evaluated as proportion of cells in sub-G1 phase(apoptic cells) of the cell cycle at 10E-8 M for 72 hr in HeLa cells; assay type: functional, Homo sapiens; in short: as §1
HeLa [35] = assay: Effect on cell cycle evaluated as proportion of cells in sub-G1 (apoptic cells) phase of the cell cycle at 10E-6 M for 48 hr in HeLa cells; assay type: functional, Homo sapiens; in short: as §1
[36] = Selectivity index is the ratio of IC50 of P-388 cell line to that of HT-29; assay type: functional
HeLa [37] = assay: Effect on cell cycle evaluated as proportion of cells in G2/M phase of the cell cycle at 10E-6 M for 24 hr in HeLa cells; assay type: functional, Homo sapiens; in short: as §1

COc1cc([C@@H]2c3cc4c(cc3[C@H](O)[C@H]3COC(=O)[C@H]23)OCO4)cc(OC)c1OC [PODOFILOX]
Activity (HeLa [1]): 2.2% | Activity (HeLa [2]): 9.7% | Activity (HeLa [3]): 7.1% | Activity (HeLa [4]): 2.2% | Activity (HeLa [5]): 11% | Activity (HeLa [6]): 9.2% | Activity (HeLa [7]): 22.6% | Activity (HeLa [8]): 16.1% | Activity (HeLa [9]): 13.9% | Activity (HeLa [10]): 18% | Activity (HeLa [11]): 0.2% | Activity (HeLa [12]): 4.3% | Activity (HeLa [13]): 9.7% | Activity (HeLa [14]): 4.1% | Activity (HeLa [15]): 0.2% | Activity (HeLa [16]): 89.3% | Activity (HeLa [17]): 88.1% | Activity (HeLa [18]): 1.4% | Activity (HeLa [19]): 1.5% | Activity (HeLa [20]): 1.6% | Activity (HeLa [21]): 68.4% | Activity (HeLa [22]): 59% | IC50 (HT-29): 24 nM | Activity (HeLa [23]): 0.2% | Activity (HeLa [24]): 71.7% | Activity (HeLa [25]): 5.8% | Activity (HeLa [26]): 4.2% | Activity (HeLa [27]): 10% | Activity (HeLa [28]): 3.4% | Activity (HeLa [29]): 4.5% | Activity (HeLa [30]): 10.5% | Activity (HeLa [31]): 2.5% | Activity (HeLa [32]): 91.7% | Activity (HeLa [33]): 19.5% | Activity (HeLa [34]): 81.8% | Activity (HeLa [35]): 62.3% | Selectivity index [36]: 0.5 | Activity (HeLa [37]): 92.1%
